ChEMBL document CHEMBL4354843, “Structure-Based Design of a Potent and Selective Covalent Inhibitor for SRC Kinase That Targets a P-Loop Cysteine” (J Med Chem, 2020)
The source made the active and inactive calls. The calls are words filed in the database; no cut-off is given here.

Experiments:
[1] = test system: Receptor-type tyrosine-protein kinase FLT3 (Homo sapiens), P36888 [UNDEFINED MUTATION]; assay: Binding affinity to human partial length FLT3 ITD/D835V double mutant expressed in bacterial expression system assessed as residual binding level at 1 uM by Kinomescan method relative to control
Outline: (§1)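 KinomeScan active site-directed competition binding panel (468 kinases), compound tested at 1 μM. Result expressed as remaining kinase signal versus DMSO control (percent of control).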

[2] = target: Ribosomal protein S6 kinase alpha-4 (Homo sapiens) (UniProt O75676); assay: Binding affinity to wild-type human partial length C-terminal RPS6KA4 kinase domain 2 (M375 to T705 residues) expressed in mammalian expression system assessed as residual binding level at 1 uM by Kinomescan method relative to control
Sequence of Ribosomal protein S6 kinase alpha-4 (Homo sapiens) (O75676 whole entry, looked up, the tested form may be a part): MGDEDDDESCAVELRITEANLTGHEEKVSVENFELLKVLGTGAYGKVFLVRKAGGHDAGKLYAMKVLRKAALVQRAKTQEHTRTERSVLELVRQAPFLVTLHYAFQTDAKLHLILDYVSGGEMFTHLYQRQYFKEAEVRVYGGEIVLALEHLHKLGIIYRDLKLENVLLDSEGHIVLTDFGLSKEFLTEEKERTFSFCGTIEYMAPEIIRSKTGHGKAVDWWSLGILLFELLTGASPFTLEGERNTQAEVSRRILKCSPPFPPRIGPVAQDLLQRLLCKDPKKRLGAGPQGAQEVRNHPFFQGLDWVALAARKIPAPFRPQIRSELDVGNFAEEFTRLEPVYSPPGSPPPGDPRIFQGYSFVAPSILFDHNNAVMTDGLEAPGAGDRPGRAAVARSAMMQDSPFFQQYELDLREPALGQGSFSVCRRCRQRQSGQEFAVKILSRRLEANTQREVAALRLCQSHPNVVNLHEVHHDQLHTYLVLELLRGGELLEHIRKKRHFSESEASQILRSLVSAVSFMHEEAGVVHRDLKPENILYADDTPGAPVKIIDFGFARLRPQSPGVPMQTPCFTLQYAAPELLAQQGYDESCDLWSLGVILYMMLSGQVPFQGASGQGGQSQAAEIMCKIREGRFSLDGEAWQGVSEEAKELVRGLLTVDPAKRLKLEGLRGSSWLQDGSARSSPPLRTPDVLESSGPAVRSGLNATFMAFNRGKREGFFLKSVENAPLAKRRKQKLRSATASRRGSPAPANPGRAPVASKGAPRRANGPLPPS

[3] = target: Mitogen-activated protein kinase kinase kinase 19 (Homo sapiens) (UniProt Q56UN5); assay: Binding affinity to wild-type human partial length YSK4 (T1019 to H1328 residues) expressed in mammalian expression system assessed as residual binding level at 1 uM by Kinomescan method relative to control
Sequence of Mitogen-activated protein kinase kinase kinase 19 (Homo sapiens) (Q56UN5 whole entry, the tested form may be a part): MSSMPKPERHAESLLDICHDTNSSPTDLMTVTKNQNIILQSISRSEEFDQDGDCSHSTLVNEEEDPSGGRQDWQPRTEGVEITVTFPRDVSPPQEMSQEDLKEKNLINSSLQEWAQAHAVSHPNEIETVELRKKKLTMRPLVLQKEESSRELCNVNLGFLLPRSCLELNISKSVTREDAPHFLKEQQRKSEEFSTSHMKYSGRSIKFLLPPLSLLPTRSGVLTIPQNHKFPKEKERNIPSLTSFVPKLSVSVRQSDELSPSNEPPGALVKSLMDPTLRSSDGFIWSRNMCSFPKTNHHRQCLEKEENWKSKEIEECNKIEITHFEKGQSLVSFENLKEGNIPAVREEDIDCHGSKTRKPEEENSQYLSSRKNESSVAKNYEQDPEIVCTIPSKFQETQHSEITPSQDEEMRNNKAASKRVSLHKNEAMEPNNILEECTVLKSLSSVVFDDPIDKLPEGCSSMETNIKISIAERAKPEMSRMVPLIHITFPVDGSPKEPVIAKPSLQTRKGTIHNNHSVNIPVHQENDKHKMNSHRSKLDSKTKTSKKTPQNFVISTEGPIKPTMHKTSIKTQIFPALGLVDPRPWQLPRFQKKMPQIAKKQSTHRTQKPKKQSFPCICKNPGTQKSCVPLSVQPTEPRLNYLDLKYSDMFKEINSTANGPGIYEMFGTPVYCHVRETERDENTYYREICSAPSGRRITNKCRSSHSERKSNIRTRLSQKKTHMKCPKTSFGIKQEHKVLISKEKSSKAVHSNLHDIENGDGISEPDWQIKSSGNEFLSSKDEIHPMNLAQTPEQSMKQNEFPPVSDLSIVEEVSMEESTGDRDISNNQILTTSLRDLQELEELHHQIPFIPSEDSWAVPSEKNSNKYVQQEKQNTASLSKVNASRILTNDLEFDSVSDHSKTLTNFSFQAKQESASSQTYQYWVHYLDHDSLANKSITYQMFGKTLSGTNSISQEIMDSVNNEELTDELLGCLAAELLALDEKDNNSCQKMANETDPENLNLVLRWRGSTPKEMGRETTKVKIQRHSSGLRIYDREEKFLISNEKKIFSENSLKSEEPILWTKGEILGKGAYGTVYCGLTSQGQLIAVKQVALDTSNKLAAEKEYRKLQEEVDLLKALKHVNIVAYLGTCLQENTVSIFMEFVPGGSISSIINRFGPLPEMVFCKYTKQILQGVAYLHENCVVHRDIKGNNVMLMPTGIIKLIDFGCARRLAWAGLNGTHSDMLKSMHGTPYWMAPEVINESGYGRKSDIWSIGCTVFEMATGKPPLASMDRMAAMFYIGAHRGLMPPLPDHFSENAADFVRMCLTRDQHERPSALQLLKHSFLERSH
Outline: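 Active site-directed competition binding panel (KinomeScan, 468 kinases). Test compound at 1 μM. Read-out is kinase binding remaining versus DMSO control, expressed as percent of control. Scores above 35% are treated as weak binding.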

[4] = target: Ephrin type-B receptor 1 (Homo sapiens) (UniProt P54762); assay: Binding affinity to wild-type human partial length EPHB1 (P589 to T911 residues) expressed in bacterial expression system assessed as residual binding level at 1 uM by Kinomescan method relative to control
[5] = target: Dual specificity mitogen-activated protein kinase kinase 5 (Homo sapiens) (UniProt Q13163); assay: Binding affinity to wild-type human partial length MEK5 (L98 to P448 residues) expressed in mammalian expression system assessed as residual binding level at 1 uM by Kinomescan method relative to control
Sequence of Dual specificity mitogen-activated protein kinase kinase 5 (Homo sapiens) (Q13163 whole entry, the tested form may be a part): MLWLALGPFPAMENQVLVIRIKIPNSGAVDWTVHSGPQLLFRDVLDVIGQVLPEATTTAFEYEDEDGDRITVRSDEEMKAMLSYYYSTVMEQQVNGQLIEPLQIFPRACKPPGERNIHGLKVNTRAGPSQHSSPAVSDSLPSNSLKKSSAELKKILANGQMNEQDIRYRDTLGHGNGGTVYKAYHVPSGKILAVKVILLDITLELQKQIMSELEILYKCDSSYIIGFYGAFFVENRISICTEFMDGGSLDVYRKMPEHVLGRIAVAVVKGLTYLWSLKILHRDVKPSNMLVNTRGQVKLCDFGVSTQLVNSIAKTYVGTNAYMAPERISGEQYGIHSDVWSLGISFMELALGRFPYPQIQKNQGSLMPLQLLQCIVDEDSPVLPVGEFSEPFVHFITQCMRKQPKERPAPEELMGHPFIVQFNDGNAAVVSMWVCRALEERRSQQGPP
Outline: (§2)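 Active-site-directed competition binding panel of 468 kinases (KinomeScan), compound at 1 μM. The read-out is kinase remaining bound, given as a percentage of the DMSO control. […]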

[6] = target: Serine/threonine-protein kinase/endoribonuclease IRE1 (Homo sapiens) (UniProt O75460); assay: Binding affinity to wild-type human partial length ERN1 (S551 to E852 residues) expressed in mammalian expression system assessed as residual binding level at 1 uM by Kinomescan method relative to control; outline: as §2
Sequence of Serine/threonine-protein kinase/endoribonuclease IRE1 (Homo sapiens) (O75460 19-977 limits assumed): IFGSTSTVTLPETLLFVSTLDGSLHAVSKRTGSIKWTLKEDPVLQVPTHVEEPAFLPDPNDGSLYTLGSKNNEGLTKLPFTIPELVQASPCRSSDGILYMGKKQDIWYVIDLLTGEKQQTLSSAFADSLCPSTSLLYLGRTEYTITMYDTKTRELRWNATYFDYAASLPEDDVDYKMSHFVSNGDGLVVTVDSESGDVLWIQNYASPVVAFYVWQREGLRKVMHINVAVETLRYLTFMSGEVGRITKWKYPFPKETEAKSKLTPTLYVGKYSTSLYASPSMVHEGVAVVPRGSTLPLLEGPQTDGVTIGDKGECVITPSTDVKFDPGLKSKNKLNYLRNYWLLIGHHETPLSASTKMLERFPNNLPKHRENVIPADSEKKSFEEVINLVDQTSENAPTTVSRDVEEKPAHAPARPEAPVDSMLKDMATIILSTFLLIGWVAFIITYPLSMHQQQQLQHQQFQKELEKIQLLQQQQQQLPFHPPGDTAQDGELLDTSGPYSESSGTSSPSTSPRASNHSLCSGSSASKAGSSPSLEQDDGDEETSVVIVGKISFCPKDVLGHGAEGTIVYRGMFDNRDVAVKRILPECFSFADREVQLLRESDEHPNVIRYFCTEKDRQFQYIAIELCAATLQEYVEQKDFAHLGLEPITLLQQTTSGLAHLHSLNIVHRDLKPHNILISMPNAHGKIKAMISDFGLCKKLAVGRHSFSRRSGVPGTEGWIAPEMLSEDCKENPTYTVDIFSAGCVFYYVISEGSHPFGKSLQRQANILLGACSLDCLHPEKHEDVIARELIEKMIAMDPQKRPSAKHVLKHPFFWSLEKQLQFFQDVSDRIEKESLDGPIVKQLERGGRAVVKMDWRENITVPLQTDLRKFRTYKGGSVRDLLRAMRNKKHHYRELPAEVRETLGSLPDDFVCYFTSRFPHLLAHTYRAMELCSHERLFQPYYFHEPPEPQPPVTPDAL

[7] = test system: Mast/stem cell growth factor receptor Kit (Homo sapiens), P10721 [V559D,T670I]; assay: Binding affinity to human partial length KIT V559D/T670I double mutant (Y545 to D952 residues) expressed in bacterial expression system assessed as residual binding level at 1 uM by Kinomescan method relative to control; outline: as §1
[8] = target: Serine/threonine-protein kinase TAO2 (Homo sapiens) (UniProt Q9UL54); assay: Binding affinity to wild-type human partial length TAOK2 (M1 to A320 residues) expressed in mammalian expression system assessed as residual binding level at 1 uM by Kinomescan method relative to control
[9] = target: Dual specificity mitogen-activated protein kinase kinase 7 (Homo sapiens) (UniProt O14733); assay: Binding affinity to wild-type human full length MKK7 (M1 to R419 residues) expressed in mammalian expression system assessed as residual binding level at 1 uM by Kinomescan method relative to control
Outline: (§3)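 KinomeScan, an active site-directed competition binding panel of 468 kinases. The test compound was at 1 μM. The readout is remaining kinase binding as a percentage of the DMSO control. Scores above 35% were treated as weak binding and not listed.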

[10] = target: Serine/threonine-protein kinase 26 (Homo sapiens) (UniProt Q9P289); assay: Binding affinity to wild-type human full length MST4 (M1 to P416 residues) expressed in mammalian expression system assessed as residual binding level at 1 uM by Kinomescan method relative to control
Sequence of Serine/threonine-protein kinase 26 (Homo sapiens) (Q9P289 2-416 limits assumed): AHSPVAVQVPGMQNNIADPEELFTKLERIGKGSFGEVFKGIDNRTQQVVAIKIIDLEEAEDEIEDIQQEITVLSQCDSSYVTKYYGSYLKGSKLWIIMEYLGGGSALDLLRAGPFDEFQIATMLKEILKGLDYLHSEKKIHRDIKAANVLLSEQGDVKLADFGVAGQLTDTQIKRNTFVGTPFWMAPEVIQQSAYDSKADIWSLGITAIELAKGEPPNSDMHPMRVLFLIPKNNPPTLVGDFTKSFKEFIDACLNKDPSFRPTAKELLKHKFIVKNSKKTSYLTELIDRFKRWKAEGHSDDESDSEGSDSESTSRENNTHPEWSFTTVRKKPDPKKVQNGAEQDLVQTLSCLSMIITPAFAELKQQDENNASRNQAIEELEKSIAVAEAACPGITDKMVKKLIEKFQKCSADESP
Outline: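 Active-site-directed competition binding panel (KinomeScan) covering 468 kinases. Test agent was screened at 1 μM. The read-out is the remaining kinase signal expressed relative to a DMSO control. Scores above 35%, taken as weak binding, were not reported.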

[11] = target: Serine/threonine-protein kinase TNNI3K (Homo sapiens) (UniProt Q59H18); assay: Binding affinity to wild-type human full length TNNI3K (M1 to S835 residues) expressed in bacterial expression system assessed as residual binding level at 1 uM by Kinomescan method relative to control; outline: as §3
[12] = target: Myosin light chain kinase family member 4 (Homo sapiens) (UniProt Q86YV6); assay: Binding affinity to wild-type human partial length MYLK4 (V79 to S380 residues) expressed in bacterial expression system assessed as residual binding level at 1 uM by Kinomescan method relative to control
Sequence of Myosin light chain kinase family member 4 (Homo sapiens) (Q86YV6 whole entry, the tested form may be a part): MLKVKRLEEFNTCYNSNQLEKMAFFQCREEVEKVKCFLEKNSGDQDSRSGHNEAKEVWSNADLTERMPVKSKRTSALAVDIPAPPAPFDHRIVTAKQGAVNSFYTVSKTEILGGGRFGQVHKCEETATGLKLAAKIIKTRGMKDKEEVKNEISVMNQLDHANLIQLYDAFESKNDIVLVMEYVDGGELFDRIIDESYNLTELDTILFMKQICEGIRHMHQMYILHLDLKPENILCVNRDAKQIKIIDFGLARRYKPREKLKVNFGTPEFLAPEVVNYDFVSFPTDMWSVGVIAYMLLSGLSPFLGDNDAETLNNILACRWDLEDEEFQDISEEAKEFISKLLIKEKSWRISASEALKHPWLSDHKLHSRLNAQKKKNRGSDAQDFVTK

[13] = target: Serine/threonine-protein kinase 32B (Homo sapiens) (UniProt Q9NY57); assay: Binding affinity to wild-type human full length YANK2 (M1 to S414 residues) expressed in bacterial expression system assessed as residual binding level at 1 uM by Kinomescan method relative to control
Sequence of Serine/threonine-protein kinase 32B (Homo sapiens) (Q9NY57 whole entry, the tested form may be a part): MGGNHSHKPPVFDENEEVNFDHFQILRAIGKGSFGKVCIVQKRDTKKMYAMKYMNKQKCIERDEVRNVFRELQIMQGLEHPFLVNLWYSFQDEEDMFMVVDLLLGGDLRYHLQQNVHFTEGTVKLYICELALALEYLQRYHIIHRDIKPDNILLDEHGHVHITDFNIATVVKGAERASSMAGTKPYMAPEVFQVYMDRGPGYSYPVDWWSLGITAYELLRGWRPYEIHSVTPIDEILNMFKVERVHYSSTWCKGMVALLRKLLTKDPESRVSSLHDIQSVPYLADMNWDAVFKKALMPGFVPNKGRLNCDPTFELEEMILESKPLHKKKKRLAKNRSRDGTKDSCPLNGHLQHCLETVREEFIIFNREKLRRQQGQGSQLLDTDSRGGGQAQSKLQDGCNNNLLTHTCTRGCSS

[14] = target: Serine/threonine-protein kinase SIK2 (Homo sapiens) (UniProt Q9H0K1); assay: Binding affinity to wild-type human full length SIK2 (M1 to N926 residues) expressed in bacterial expression system assessed as residual binding level at 1 uM by Kinomescan method relative to control
Outline: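 Active site-directed binding assay (KinomeScan) run across a 468-kinase panel, with the test compound at 1 μM. The read-out is the remaining kinase signal in the presence of compound, expressed as a percentage of the DMSO control. Scores above 35% were taken as weak binding and were not reported.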

[15] = target: Aurora kinase A (Homo sapiens) (UniProt O14965); assay: Binding affinity to wild-type human partial length AURKA (E122 to K401 residues) expressed in mammalian expression system assessed as residual binding level at 1 uM by Kinomescan method relative to control
[16] = target: Cyclin-dependent kinase-like 1 (Homo sapiens) (UniProt Q00532); assay: Binding affinity to wild-type human full length CDKL1 (M1 to I358 residues) expressed in mammalian expression system assessed as residual binding level at 1 uM by Kinomescan method relative to control; outline: as §3
[17] = target: Protein-tyrosine kinase 6 (Homo sapiens) (UniProt Q13882); assay: Binding affinity to wild-type human partial length BRK (L166 to T451 residues) expressed in bacterial expression system assessed as residual binding level at 1 uM by Kinomescan method relative to control
[18] = target: Mitogen-activated protein kinase 14 (Homo sapiens) (UniProt Q16539); assay: Binding affinity to wild-type human full length p38-alpha (M1 to S360 residues) expressed in bacterial expression system assessed as residual binding level at 1 uM by Kinomescan method relative to control; outline: as §3
[19] = target: Dual specificity mitogen-activated protein kinase kinase; MEK1/2 (Homo sapiens) (UniProt P36507+Q02750); assay: Inhibition of MEK1/2 in human HCC827 cells assessed as blocking of MEK1/2 pulldown at 1 uM in presence of TL13-68 incubated for 2 hrs by Western blot analysis; format: cell-based
Outline: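 H1975 or HCC827 cells treated with 1 μM compound or DMSO for 2 h, rinsed twice in cold PBS, and lysed in M-PER with protease/phosphatase inhibitors. Lysate rocked overnight at 4 °C with 1 μM TL13-68, then streptavidin pulldown with five cold washes. Bound kinases detected by Western blot. Two independent experiments.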

In the case of `C=CC(=O)Nc1ccccc1Nc1nc(Nc2ccc(N3CCN(C)CC3)cc2)ncc1C(=O)Nc1c(C)cccc1Cl`, the Activity [1] is reported as 89%, the Activity [2] is reported as 100% and the Activity [3] is reported as 83%. For the same compound, the Activity [4] was 66%, the Activity [5] was 81% and the Activity [6] was 98%. The Activity [7] was 100%, the Activity [8] was 100% and the Activity [9] was 96%. For the same compound, the Activity [10] was 85%, the Activity [11] was 83% and the Activity [12] was 100%. For the same compound, the Activity [13] was 100%, the Activity [14] was 67% and the Activity [15] was 100%. For the same compound, the Activity [16] was 72%, the Activity [17] was 100% and the Activity [18] was 28%. The inhibition [19] was “inactive”.
